Data as given in ChEMBL document CHEMBL1133640, “Structure-activity studies including a Psi(CH(2)-NH) scan of peptide YY (PYY) active site, PYY(22-36), for interaction with rat intestinal PYY receptors: development of analogues with potent in vivo activity in the intestine” (J Med Chem, 2000).
pIC50: −log10 of the molar value. *1 amine or outer side, *2 acyl side, *3 side chain or, on linkers, in order; H or OH if unused. Where a SMILES comes first, the peptide text is derived from it. Bridges are numbered along the chain shown (N, C = ends). Roman numbers before positions name the chains, in order. Side-chain parts run from the residue outwards. [ ]: non-standard residue; d: D form. The star is where a group is joined. Argψ(CH2NH)TyrNH2 = N=C(N)NCCC[C@@H](CN[C@@H](Cc1ccc(O)cc1)C(N)=O)N*; X4 = NC(N)=NCCC[C@@H](CN([C@@H](Cc1c[nH]cn1)C(=O)[*:2])[*:1])N[*:3]; Dip = N[C@H](C(=O)O)C(c1ccccc1)c1ccccc1; 1Nal = N[C@@H](Cc1cccc2ccccc12)C(=O)O; 3Thi = N[C@@H](Cc1ccsc1)C(=O)O

Key:
[1] = biological target: T1, Neuropeptide Y receptor type 2 (Homo sapiens, UniProt P49146); assay: Affinity against Neuropeptide Y receptor Y2 in SK-N-BE2 cell line
T1 sequence (P49146 whole entry): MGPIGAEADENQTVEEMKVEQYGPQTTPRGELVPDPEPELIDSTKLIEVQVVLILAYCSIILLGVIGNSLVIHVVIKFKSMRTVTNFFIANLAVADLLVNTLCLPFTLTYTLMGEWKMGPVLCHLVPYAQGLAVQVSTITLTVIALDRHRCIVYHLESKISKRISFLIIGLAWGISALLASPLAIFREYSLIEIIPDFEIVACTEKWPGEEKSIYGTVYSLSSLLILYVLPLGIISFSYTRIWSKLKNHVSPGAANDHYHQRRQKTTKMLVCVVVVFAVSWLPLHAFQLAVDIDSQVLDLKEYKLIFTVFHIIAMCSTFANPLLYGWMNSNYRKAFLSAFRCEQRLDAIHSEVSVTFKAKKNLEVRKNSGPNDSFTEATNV

[2] = biological target: Neuropeptide Y receptor type 1 (Homo sapiens, UniProt P25929); assay: Affinity against Neuropeptide Y receptor Y1 in SK-N-MC cell line; assay type: cell-based
Chain of Neuropeptide Y receptor type 1 (P25929 whole entry): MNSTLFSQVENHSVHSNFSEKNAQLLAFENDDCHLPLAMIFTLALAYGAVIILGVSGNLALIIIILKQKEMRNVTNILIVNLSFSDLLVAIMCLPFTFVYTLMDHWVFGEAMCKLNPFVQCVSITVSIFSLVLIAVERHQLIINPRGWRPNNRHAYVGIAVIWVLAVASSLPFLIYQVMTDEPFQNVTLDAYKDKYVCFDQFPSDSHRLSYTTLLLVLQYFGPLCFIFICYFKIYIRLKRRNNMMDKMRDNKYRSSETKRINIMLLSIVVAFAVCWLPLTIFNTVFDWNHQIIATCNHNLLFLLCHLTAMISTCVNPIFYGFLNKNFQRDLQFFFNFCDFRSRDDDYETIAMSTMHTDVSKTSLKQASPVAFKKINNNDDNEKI

[3] = biological target: T2, Neuropeptide Y receptor type 2 (Rattus norvegicus, UniProt Q9ERC0); assay: Tested for the affinity for intestinal PYY from rat jejunum by using short circuit current (SCC) method.
T2 sequence (Q9ERC0 whole entry): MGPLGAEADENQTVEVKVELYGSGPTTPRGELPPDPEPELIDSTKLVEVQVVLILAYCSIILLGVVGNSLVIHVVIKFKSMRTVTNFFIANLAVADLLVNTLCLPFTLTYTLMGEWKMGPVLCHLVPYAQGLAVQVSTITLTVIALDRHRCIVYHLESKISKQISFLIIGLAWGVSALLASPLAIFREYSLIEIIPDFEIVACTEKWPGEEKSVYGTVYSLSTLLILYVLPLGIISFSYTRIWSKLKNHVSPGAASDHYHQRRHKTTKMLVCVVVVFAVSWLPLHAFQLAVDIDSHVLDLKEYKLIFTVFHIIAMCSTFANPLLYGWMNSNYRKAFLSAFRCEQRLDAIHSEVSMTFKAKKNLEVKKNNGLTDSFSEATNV

Rattus norvegicus = assay: Tested for in vivo antisecretory potency for inhibiting VIP-induced (30 micro g/kg/h) secretion in isolated jejunum in anesthetized rats.(95% CL); assay type: functional; conditions: read-out: ID50 (the source's name)
Procedure, shortened: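 Rats anesthetized, saphenous vein cannulated. Isolated jejunal loop instilled with 2000 μL fluid. At the end the loop is excised, measured and weighed before and after emptying. Net water flux (μL/cm/30 min) = (F-E)2000/L; negative means absorption. 6-8 animals per dose.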

[4] = biological target: T2, Neuropeptide Y receptor type 2; assay: Antisecretory potency, affinity for intestinal PYY of rat jejunum by using short circuit current (SCC) method.; assay type: tissue-based

Row | Molecule | pIC50 [1] | pIC50 [2] | pIC50 [3] | ED50 (Rattus norvegicus) [µmol/kg] | pIC50 [4] | pIC50 ([2]; sk-n-mc)
1 | Ac-ASLRHWLNLVTRQRY-NH2 | 8.68 | 7.11 | 8.49 | – | – | –
2 | CCCC[C@H](NC(=O)[C@H](CO)NC(=O)[C@H](C)NC(C)=O)C(=O)N[C@@H](CCCN=C(N)N)C(=O)N[C@@H](Cc1c[nH]cn1)C(=O)N[C@@H](Cc1ccc(O)cc1)C(=O)N[C@@H](CCCC)C(=O)N[C@@H](CC(N)=O)C(=O)N[C@@H](Cc1c[nH]c2ccccc12)C(=O)N[C@@H](CCC)C(=O)N[C@H](C(=O)N[C@@H](CCCN=C(N)N)C(=O)N[C@@H](CCC(N)=O)C(=O)N[C@@H](CCCN=C(N)N)C(=O)N[C@@H](Cc1ccc(O)cc1)C(N)=O)[C@@H](C)O | – | – | – | 1.3e-05 | – | –
3 | CCCC[C@H](NC(=O)[C@H](CO)NC(=O)[C@H](C)NC(C)=O)C(=O)N[C@@H](CCCN=C(N)N)C(=O)N[C@@H](Cc1c[nH]cn1)C(=O)N[C@@H](Cc1ccc(O)cc1)C(=O)N[C@@H](CCCC)C(=O)N[C@@H](CC(N)=O)C(=O)N[C@@H](Cc1c[nH]c2ccccc12)C(=O)N[C@@H](CCC)C(=O)N[C@H](C(=O)N[C@@H](CCCN=C(N)N)C(=O)N[C@@H](CCC(N)=O)C(=O)N[C@@H](CCCN=C(N)N)CN[C@@H](Cc1ccc(O)cc1)C(N)=O)[C@@H](C)O | 8.76 | 5.80 | – | 5.9e-05 | 9.51 | –
4 | Ac-ASWRHYLNLVTRQRY-NH2 | – | – | 8.68 | – | – | –
5 | CC(=O)N[C@@H](C)C(=O)N[C@@H](CO)C(=O)N[C@@H](CC(C)C)C(=O)N[C@@H](CCCN=C(N)N)C(=O)N[C@@H](Cc1c[nH]cn1)C(=O)N[C@@H](Cc1ccc(O)cc1)C(=O)N[C@@H](CC(C)C)C(=O)N[C@@H](CC(N)=O)C(=O)N[C@@H](Cc1c[nH]c2ccccc12)C(=O)N[C@H](C(=O)N[C@H](C(=O)N[C@@H](CCCN=C(N)N)C(=O)N[C@@H](CCC(N)=O)C(=O)N[C@@H](CCCN=C(N)N)CN[C@@H](Cc1ccc(O)cc1)C(N)=O)[C@@H](C)O)C(C)C | – | – | – | 0.00019 | – | –
6 | CC(=O)N[C@@H](C)C(=O)N[C@@H](CO)C(=O)N[C@@H](CSSC[C@H](NC(=O)[C@H](CO)NC(=O)[C@H](C)NC(C)=O)C(=O)N[C@@H](CCCNC(=N)N)C(=O)N[C@@H](Cc1cnc[nH]1)C(=O)N[C@@H](Cc1ccc(O)cc1)C(=O)N[C@@H](CC(C)C)C(=O)N[C@@H](CC(N)=O)C(=O)N[C@@H](CC(C)C)C(=O)N[C@H](C(=O)N[C@H](C(=O)N[C@@H](CCCNC(=N)N)C(=O)N[C@@H](CCC(N)=O)C(=O)N[C@@H](CCCNC(=N)N)C(=O)N[C@@H](Cc1ccc(O)cc1)C(N)=O)[C@@H](C)O)C(C)C)C(=O)N[C@@H](CCCNC(=N)N)C(=O)N[C@@H](Cc1cnc[nH]1)C(=O)N[C@@H](Cc1ccc(O)cc1)C(=O)N[C@@H](CC(C)C)C(=O)N[C@@H](CC(N)=O)C(=O)N[C@@H](CC(C)C)C(=O)N[C@H](C(=O)N[C@H](C(=O)N[C@@H](CCCNC(=N)N)C(=O)N[C@@H](CCC(N)=O)C(=O)N[C@@H](CCCNC(=N)N)C(=O)N[C@@H](Cc1ccc(O)cc1)C(N)=O)[C@@H](C)O)C(C)C (I: Ac-ASCRHYLNLVTRQRY-NH2 / II: Ac-ASCRHYLNLVTRQRY-NH2; disulfide I:3-II:3) [listing 1 of 2 here] | – | – | – | 0.000365 | – | –
7 | CC(=O)N[C@@H](C)C(=O)N[C@@H](CO)C(=O)N[C@@H](CC(C)C)C(=O)N[C@@H](CCCN=C(N)N)C(=O)N[C@@H](Cc1c[nH]cn1)C(=O)N[C@@H](Cc1ccc(O)cc1)C(=O)N[C@@H](CC(C)C)C(=O)N[C@@H](CC(N)=O)C(=O)N[C@@H](Cc1c[nH]c2ccccc12)C(=O)N[C@H](C(=O)N[C@H](C(=O)N[C@@H](CCCN=C(N)N)C(=O)N[C@@H](CCC(N)=O)C(=O)N[C@@H](CCCN=C(N)N)C(=O)N[C@@H](Cc1ccc(O)cc1)C(N)=O)[C@@H](C)O)C(C)C | 9.01 | 6.60 | – | 2.1e-06 | 9.22 | –
8 | CC(=O)N[C@@H](C)C(=O)N[C@@H](CO)C(=O)N[C@@H](CC(C)C)C(=O)N[C@@H](CCCN=C(N)N)C(=O)N[C@@H](Cc1c[nH]cn1)C(=O)N[C@@H](Cc1ccc(O)cc1)C(=O)N[C@H](CN[C@@H](CC(N)=O)C(=O)N[C@@H](CC(C)C)C(=O)N[C@H](C(=O)N[C@H](C(=O)N[C@@H](CCCN=C(N)N)C(=O)N[C@@H](CCC(N)=O)C(=O)N[C@@H](CCCN=C(N)N)C(=O)N[C@@H](Cc1ccc(O)cc1)C(N)=O)[C@@H](C)O)C(C)C)CC(C)C | 7.26 | 5.86 | – | – | 9.44 | –
9 | CC(=O)N[C@@H](C)C(=O)N[C@@H](CO)C(=O)N[C@@H](CC(C)C)C(=O)N[C@@H](CCCN=C(N)N)C(=O)N[C@@H](Cc1c[nH]cn1)C(=O)N[C@@H](Cc1ccc(O)cc1)C(=O)N[C@@H](CC(C)C)C(=O)N[C@@H](CC(N)=O)C(=O)N[C@@H](CC(C)C)C(=O)N[C@H](C(=O)N[C@H](C(=O)N[C@@H](CCCN=C(N)N)C(=O)N[C@@H](CCC(N)=O)C(=O)N[C@@H](CCCN=C(N)N)CN[C@@H](Cc1ccc(O)cc1)C(N)=O)[C@@H](C)O)C(C)C (Ac-ASLRHYLNLVTRQ-{Argψ(CH2NH)TyrNH2}) | 8.88 | < 5.00 | – | – | 10.30 | –
10 | CC(=O)N[C@@H](C)C(=O)N[C@@H](CO)C(=O)N[C@@H](CC(C)C)C(=O)N[C@@H](CCCN=C(N)N)CN[C@@H](Cc1c[nH]cn1)C(=O)N[C@@H](Cc1ccc(O)cc1)C(=O)N[C@@H](CC(C)C)C(=O)N[C@@H](CC(N)=O)C(=O)N[C@@H](CC(C)C)C(=O)N[C@H](C(=O)N[C@H](C(=O)N[C@@H](CCCN=C(N)N)C(=O)N[C@@H](CCC(N)=O)C(=O)N[C@@H](CCCN=C(N)N)C(=O)N[C@@H](Cc1ccc(O)cc1)C(N)=O)[C@@H](C)O)C(C)C (H-[X4]([Leu-Ser-Ala-Ac])YLNLVTRQRY-NH2) | 7.39 | < 6.00 | – | – | 8.37 | –
11 | CC(=O)N[C@@H](C)C(=O)N[C@@H](CO)C(=O)N[C@@H](CSSC[C@H](NC(=O)[C@H](CO)NC(=O)[C@H](C)NC(C)=O)C(=O)N[C@@H](CCCNC(=N)N)C(=O)N[C@@H](Cc1cnc[nH]1)C(=O)N[C@@H](Cc1ccc(O)cc1)C(=O)N[C@@H](CC(C)C)C(=O)N[C@@H](CC(N)=O)C(=O)N[C@@H](CC(C)C)C(=O)N[C@H](C(=O)N[C@H](C(=O)N[C@@H](CCCNC(=N)N)C(=O)N[C@@H](CCC(N)=O)C(=O)N[C@@H](CCCNC(=N)N)C(=O)N[C@@H](Cc1ccc(O)cc1)C(N)=O)[C@@H](C)O)C(C)C)C(=O)N[C@@H](CCCNC(=N)N)C(=O)N[C@@H](Cc1cnc[nH]1)C(=O)N[C@@H](Cc1ccc(O)cc1)C(=O)N[C@@H](CC(C)C)C(=O)N[C@@H](CC(N)=O)C(=O)N[C@@H](CC(C)C)C(=O)N[C@H](C(=O)N[C@H](C(=O)N[C@@H](CCCNC(=N)N)C(=O)N[C@@H](CCC(N)=O)C(=O)N[C@@H](CCCNC(=N)N)C(=O)N[C@@H](Cc1ccc(O)cc1)C(N)=O)[C@@H](C)O)C(C)C (I: Ac-ASCRHYLNLVTRQRY-NH2 / II: Ac-ASCRHYLNLVTRQRY-NH2; disulfide I:3-II:3) [listing 2 of 2 here] | 9.41 | 6.96 | – | – | 9.20 | –
12 | Ac-ASLRHYWNWVTRQRY-NH2 | 8.50 | 6.63 | – | – | 8.97 | –
13 | CC(=O)N[C@@H](C)C(=O)N[C@@H](CO)C(=O)N[C@@H](CC(C)C)C(=O)N[C@@H](CCCN=C(N)N)C(=O)N[C@@H](Cc1c[nH]cn1)C(=O)N[C@@H](Cc1ccsc1)C(=O)N[C@@H](CC(C)C)C(=O)N[C@@H](CC(N)=O)C(=O)N[C@@H](CC(C)C)C(=O)N[C@H](C(=O)N[C@H](C(=O)N[C@@H](CCCN=C(N)N)C(=O)N[C@@H](CCC(N)=O)C(=O)N[C@@H](CCCN=C(N)N)C(=O)N[C@@H](Cc1ccc(O)cc1)C(N)=O)[C@@H](C)O)C(C)C (Ac-ASLRH[3Thi]LNLVTRQRY-NH2) | 8.58 | – | – | – | 9.00 | 6.59
14 | Ac-YSLRHFLNLVTRQRY-NH2 | 8.57 | 7.31 | – | – | 8.47 | –
15 | CC(=O)N[C@@H](C)C(=O)N[C@@H](CO)C(=O)N[C@@H](CC(C)C)C(=O)N[C@@H](CCCNC(=N)N)C(=O)N[C@@H](Cc1cnc[nH]1)C(=O)N[C@@H](Cc1ccc(O)cc1)C(=O)N[C@@H](CC(C)C)C(=O)N[C@@H](CC(N)=O)C(=O)N[C@@H](Cc1cccc2ccccc12)C(=O)N[C@H](C(=O)N[C@H](C(=O)N[C@@H](CCCNC(=N)N)C(=O)N[C@@H](CCC(N)=O)C(=O)N[C@@H](CCCNC(=N)N)C(=O)N[C@@H](Cc1ccc(O)cc1)C(N)=O)[C@@H](C)O)C(C)C (Ac-ASLRHYLN[1Nal]VTRQRY-NH2) | 8.96 | 6.80 | – | – | 8.45 | –
16 | CC(=O)N[C@@H](C)C(=O)N[C@@H](CO)C(=O)N[C@@H](CC(C)C)C(=O)N[C@@H](CCCNC(=N)N)C(=O)N[C@@H](Cc1cnc[nH]1)C(=O)N[C@@H](Cc1ccc(O)cc1)C(=O)N[C@@H](CC(C)C)C(=O)N[C@@H](CC(N)=O)C(=O)N[C@@H](CC(C)C)C(=O)N[C@H](C(=O)N[C@H](C(=O)N[C@@H](CCCNC(=N)N)C(=O)N[C@@H](CCC(N)=O)C(=O)N[C@@H](CCCNC(=N)N)C(=O)N[C@H](C(N)=O)C(c1ccccc1)c1ccccc1)[C@@H](C)O)C(C)C (Ac-ASLRHYLNLVTRQR[Dip]-NH2) | < 5.00 | 5.90 | – | – | < 7.00 | –
